Measurements published in ChEMBL document CHEMBL1125428, “Development of 2,3-dihydro-6-(3-phenoxypropyl)-2-(2-phenylethyl)-5-benzofuranol (L-670,630) as a potent and orally active inhibitor of 5-lipoxygenase” (J Med Chem, 1992).

Key:
[1] = target: Arachidonate 5-lipoxygenase (Homo sapiens); assay: Inhibitory activity of LTB4 production in human PMN
[2] = organism: Canis familiaris; assay: Effect on methemoglobin formation in canine venous blood containing heparin; type: functional, Canis lupus familiaris
[3] = target: T1, Polyunsaturated fatty acid 5-lipoxygenase (Rattus norvegicus, UniProt P12527); assay: Tested for its inhibitory activity against arachidonic acid in rat 5-lipoxygenase.
T1 sequence (P12527 whole entry): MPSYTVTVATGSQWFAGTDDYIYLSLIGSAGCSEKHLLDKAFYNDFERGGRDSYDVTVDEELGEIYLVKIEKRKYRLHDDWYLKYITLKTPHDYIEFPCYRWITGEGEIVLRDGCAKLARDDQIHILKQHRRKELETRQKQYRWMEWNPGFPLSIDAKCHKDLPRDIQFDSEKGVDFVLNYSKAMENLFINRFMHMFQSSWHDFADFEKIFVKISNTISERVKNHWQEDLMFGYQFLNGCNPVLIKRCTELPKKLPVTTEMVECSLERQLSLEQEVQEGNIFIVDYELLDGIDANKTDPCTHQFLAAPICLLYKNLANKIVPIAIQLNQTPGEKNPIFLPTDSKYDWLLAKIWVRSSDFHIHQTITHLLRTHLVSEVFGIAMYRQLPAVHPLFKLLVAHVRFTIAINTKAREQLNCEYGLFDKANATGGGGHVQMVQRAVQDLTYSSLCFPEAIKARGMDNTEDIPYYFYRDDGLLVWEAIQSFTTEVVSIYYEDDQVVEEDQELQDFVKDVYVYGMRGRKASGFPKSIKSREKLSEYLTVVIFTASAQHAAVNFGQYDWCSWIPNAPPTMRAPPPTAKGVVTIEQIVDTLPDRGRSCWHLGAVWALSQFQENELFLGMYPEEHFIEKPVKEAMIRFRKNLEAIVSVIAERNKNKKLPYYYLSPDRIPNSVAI
Procedure, shortened: (§1)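 10000g supernatant from rat PMN leukocytes incubated 10 min with [14C]arachidonic acid. 5-Lipoxygenase activity taken as percentage conversion to 5-HETE plus 5,12-diHETEs.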

[4] = organism: Rattus norvegicus; assay: Percentage inhibition against antigen induced dyspnea in hyperactive inbred rat at a dose of […]; type: functional
[5] = Peak concentration of drug in rat plasma after oral dosing at 20 mg/kg. Concentration of parent compound was measured before (free) and after (total) beta-glucuronidase treatment; total 3.4 uM; type: ADME, organism-based; parameters: dose 20 mg/kg, route oral; conditions: read-out: Plasma level
[6] = Measure of AUCpo/AUCiv x 100% of the parent compound before (free) and after (total) beta-glucuronidase treatment; total 4%; type: ADME, organism-based; conditions: in vivo, po; read-out: Bioavailabiility
[7] = organism: Rattus norvegicus; assay: Effective dose against antigen induced dyspnea in hyperactive inbred rat at a dose of […]; type: functional
[8] = system: Rattus norvegicus; assay: Percentage inhibition against antigen induced dyspnea in hyperactive inbred rat at a dose of 0.5 mg/kg; type: functional; conditions: for inhibition in vivo at 0.5 mg/kg: Rattus norvegicus
Procedure, shortened: (§2)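 Inbred hyperreactive rats, six per group, dosed po 2 h before aerosol ovalbumin challenge, with drug suspension or vehicle (0.4% Methocel/0.5% Tween 80, 10 mL/kg). Methysergide 3 mg/kg iv given 5 min before antigen. Dyspnea duration recorded by pneumotachograph. % inhibition of duration is relative to vehicle controls. Student's t test used; ED50 from linear regression.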

[9] = system: Rattus norvegicus; assay: Percentage inhibition against antigen induced dyspnea in hyperactive inbred rat at a dose of 0.05 mg/kg; type: functional
Procedure, shortened: as §2

[10] = Peak concentration of drug in rat plasma after oral dosing at 20 mg/kg. Concentration of parent compound was measured before (free) and after (total) beta-glucuronidase treatment; total 3.0 uM; type: ADME, organism-based; parameters: dose 20 mg/kg, route oral; conditions: read-out: Plasma level
[11] = Measure of AUCpo/AUCiv x 100% of the parent compound before (free) and after (total) beta-glucuronidase treatment; total 10%; type: ADME, organism-based; conditions: in vivo, po; read-out: Bioavailabiility
[12] = target: T1, Polyunsaturated fatty acid 5-lipoxygenase; assay: The compound was tested for its inhibitory activity against arachidonic acid in rat 5-lipoxygenase
Procedure, shortened: as §1

[13] = system: Rattus norvegicus; assay: Peak concentration of drug in rat plasma after oral dosing at 20 mg/kg. Concentration of parent compound was measured before (free) and after (total) beta-glucuronidase treatment; total 0.7 uM; type: functional, organism-based; parameters: dose 20 mg/kg
[14] = system: Rattus norvegicus; assay: Effective dose against antigen induced dyspnea in hyperactive inbred rat at a dose of 0.5 mg/kg; type: functional
Procedure, shortened: as §2

[15] = Measure of AUCpo/AUCiv x 100% of the parent compound before (free) and after (total) beta-glucuronidase treatment; total 27%; type: ADME, organism-based; conditions: in vivo, po; read-out: Bioavailabiility
[16] = Peak concentration of drug in rat plasma after oral dosing at 20 mg/kg. Concentration of parent compound was measured before (free) and after (total) beta-glucuronidase treatment; total 3.1 uM; type: ADME, organism-based; parameters: dose 20 mg/kg, route oral; conditions: read-out: Plasma level
[17] = Measure of AUCpo/AUCiv x 100% of the parent compound before (free) and after (total) beta-glucuronidase treatment; total 72%; type: ADME, organism-based; conditions: in vivo, po; read-out: Bioavailabiility
[18] = Peak concentration of drug in rat plasma after oral dosing at 20 mg/kg. Concentration of parent compound was measured before (free) and after (total) beta-glucuronidase treatment; total 2.2 uM; type: ADME, organism-based; parameters: dose 20 mg/kg, route oral; conditions: read-out: Plasma level
[19] = Peak concentration of drug in rat plasma after oral dosing at 20 mg/kg. Concentration of parent compound was measured before (free) and after (total) beta-glucuronidase treatment; total 3.8 uM; type: ADME, organism-based; parameters: dose 20 mg/kg, route oral; conditions: read-out: Plasma level
[20] = Measure of AUCpo/AUCiv x 100% of the parent compound before (free) and after (total) beta-glucuronidase treatment; total 76%; type: ADME, organism-based; conditions: in vivo, po; read-out: Bioavailabiility

Row | SMILES | IC50 [1] [nM] | Formation [2] [%] | IC50 [3] [nM] | also measured
1 | COc1ccc(CC2Oc3ccc(O)cc3C2C)cc1 (stereo not drawn) | 107 | 6 |  | 
2 | C=CCc1c(O)ccc2c1CC(CCc1ccccc1)O2 (stereo not drawn) | 38 | 18 | 25 | 
3 | CC1(C)c2cc(O)c(CCCOc3ccccc3)cc2OC1CCc1ccccc1 (stereo not drawn) | 38 | 6 | 40 | inhibition in vivo at […] ([4]; dose 1.5 mg/kg): 48%
4 | COc1nc2c(SCCCc3cc4c(cc3O)CC(CCc3ccccc3)O4)cccc2cc1C(=O)O (stereo not drawn) | 37 | 1 | 50 | inhibition in vivo at […] ([4]; dose 0.15 mg/kg): 72%; Cmax [5]: 1000 nM; bioavailability [6]: 3%; ED50 at […] [7]: < 0.05 mg/kg; inhibition in vivo at 0.5 mg/kg [8]: 69%; inhibition in vivo at 0.05 mg/kg [9]: 55%
5 | CCCc1cc(Cl)c2c(c1O)C(C)C(Cc1ccc(OC)cc1)O2 (stereo not drawn) | 235 |  |  | 
6 | Oc1cc2c(cc1CCCOc1ccc(C3N=NN=N3)cc1)OC(CCc1ccccc1)C2 (stereo not drawn) | 201 |  |  | 
7 | Oc1cc2c(cc1CCCOc1ccccc1)OCC2 | 57 |  |  | 
8 | CC1(C)c2cc(O)c(CCCOc3ccccc3)cc2OC1CCc1ccc(Cl)cc1 (stereo not drawn) | 472 |  |  | 
9 | Oc1cc2c(cc1CCCSc1ccncc1)OC(CCc1ccccc1)C2 (stereo not drawn) | 14 | 6 | 8 | Cmax [10]: 1000 nM; inhibition in vivo at […] ([4]; dose 1.5 mg/kg): 51%; bioavailability [11]: 11%
10 | CCCc1c(O)c(CCCOc2ccccc2)cc2c1CC(CCc1ccccc1)O2 (stereo not drawn) | 52 | 2 |  | IC50 [12]: 127 nM
11 | C=CCc1cc2c(cc1O)C(C)(C)C(CCc1ccc(OC)cc1)O2 (stereo not drawn) | 47 | 2 | 52 | inhibition in vivo at […] ([4]; dose 1.5 mg/kg): 50%; Plasma level [13]: 0 µM
12 | CCCc1cc2c(cc1O)C(C)(C)C(CCc1ccc(SC)cc1)O2 (stereo not drawn) | 28 |  | 92 | 
13 | CS(=O)(=O)c1ccc(Cc2cc3c(cc2O)CC(CCc2ccccc2)O3)cc1 (stereo not drawn) | 190 |  |  | 
14 | CCCc1cc2c(cc1O)C(C)(C)C(CCSc1ccccn1)O2 (stereo not drawn) | 75 |  | 44 | 
15 | CCCc1cc2c(cc1O)C(C)(C)C(CCc1ccc(S(C)(=O)=O)cc1)O2 (stereo not drawn) | 176 |  |  | 
16 | C=CCc1cc2c(cc1O)CC(CCc1ccccc1)O2 (stereo not drawn) | 10 | 52 | 17 | inhibition in vivo at […] ([4]; dose 1.5 mg/kg): 50%; inhibition in vivo at 0.5 mg/kg [8]: 65%
17 | Oc1ccc2c(c1)CC(CCc1ccccc1)O2 (stereo not drawn) | 275 | 40 |  | 
18 | C=CCc1cc2c(cc1O)C(C)(C)C(Cc1ccc(OC)cc1)O2 (stereo not drawn) | 49 | 1 | 164 | inhibition in vivo at […] ([4]; dose 1.5 mg/kg): 68%
19 | Oc1cc2c(cc1CCCSc1nc3ccccc3s1)OC(CCc1ccccc1)C2 (stereo not drawn) | 22 | 1 | 45 | 
20 | CCCc1c(OCCCc2cc3c(cc2O)CC(CCc2ccccc2)O3)ccc(C(C)=O)c1O (stereo not drawn) | 9 | 3 | 53 | Inhibition ([8]; 0.5 mg/kg): 50%; inhibition in vivo at 0.5 mg/kg [8]: 50%
21 | Oc1cc2c(cc1CCCOc1ccccc1)OC(CCc1ccc(Cl)cc1)C2 (stereo not drawn) | 41 | 2.8 | 51 | inhibition in vivo at […] ([4]; dose 0.15 mg/kg): 66%; ED50 [14]: 0.07 mg/kg; bioavailability [15]: 6%; inhibition in vivo at 0.05 mg/kg [9]: 56%; Cmax [16]: 300 nM
22 | CCCc1cc2c(cc1O)C(C)C(Cc1ccc(OC)cc1)O2 (stereo not drawn) | 18 | 6 |  | IC50 [12]: 35 nM
23 | O=C(O)c1ccc(OCCCc2cc3c(cc2O)CC(CCc2ccccc2)O3)cc1 (stereo not drawn) | 356 | 3 | 44 | 
24 | CCCc1c(O)c(CCCOc2ccc(C3N=NN=N3)cc2)cc2c1CC(CCc1ccccc1)O2 (stereo not drawn) | 107 | 2 | 45 | inhibition in vivo at […] ([4]; dose 0.15 mg/kg): 61%; ED50 at […] [7]: 0.03 mg/kg; bioavailability [17]: 12%; inhibition in vivo at 0.5 mg/kg [8]: 64%; inhibition in vivo at 0.05 mg/kg [9]: 52%; Cmax [18]: 1600 nM
25 | Oc1cc2c(cc1Cc1ccccc1)OC(CCc1ccccc1)C2 (stereo not drawn) | 18 | 6 | 48 | inhibition in vivo at […] ([4]; dose 0.15 mg/kg): 44%; ED50 at […] [7]: 0.3 mg/kg; Cmax [19]: 1600 nM; bioavailability [20]: 44%; inhibition in vivo at 0.5 mg/kg [8]: 53%; inhibition in vivo at 0.05 mg/kg [9]: 44%
